In brackets after ≈: the same amount, converted by molar mass.
How the values were obtained:
[1] = target: Tyrosine-protein kinase JAK2 (Homo sapiens, UniProt O60674)
[2] = target: Tyrosine-protein kinase JAK1 (Homo sapiens, UniProt P23458); assay: Inhibition of recombinant GST tagged JAK1 protein after 60 mins using FITC-Ahx-KKSRGDYMTMQIG-NH2 substrate
[3] = target: Non-receptor tyrosine-protein kinase TYK2 (Homo sapiens, UniProt P29597); assay: Inhibition of recombinant GST tagged TYK2 protein after 60 mins using FITC-Ahx-KKSRGDYMTMQIG-NH2 substrate
[4] = target: T1, Tyrosine-protein kinase JAK3 (Homo sapiens, UniProt P52333)
T1 sequence (P52333 whole entry): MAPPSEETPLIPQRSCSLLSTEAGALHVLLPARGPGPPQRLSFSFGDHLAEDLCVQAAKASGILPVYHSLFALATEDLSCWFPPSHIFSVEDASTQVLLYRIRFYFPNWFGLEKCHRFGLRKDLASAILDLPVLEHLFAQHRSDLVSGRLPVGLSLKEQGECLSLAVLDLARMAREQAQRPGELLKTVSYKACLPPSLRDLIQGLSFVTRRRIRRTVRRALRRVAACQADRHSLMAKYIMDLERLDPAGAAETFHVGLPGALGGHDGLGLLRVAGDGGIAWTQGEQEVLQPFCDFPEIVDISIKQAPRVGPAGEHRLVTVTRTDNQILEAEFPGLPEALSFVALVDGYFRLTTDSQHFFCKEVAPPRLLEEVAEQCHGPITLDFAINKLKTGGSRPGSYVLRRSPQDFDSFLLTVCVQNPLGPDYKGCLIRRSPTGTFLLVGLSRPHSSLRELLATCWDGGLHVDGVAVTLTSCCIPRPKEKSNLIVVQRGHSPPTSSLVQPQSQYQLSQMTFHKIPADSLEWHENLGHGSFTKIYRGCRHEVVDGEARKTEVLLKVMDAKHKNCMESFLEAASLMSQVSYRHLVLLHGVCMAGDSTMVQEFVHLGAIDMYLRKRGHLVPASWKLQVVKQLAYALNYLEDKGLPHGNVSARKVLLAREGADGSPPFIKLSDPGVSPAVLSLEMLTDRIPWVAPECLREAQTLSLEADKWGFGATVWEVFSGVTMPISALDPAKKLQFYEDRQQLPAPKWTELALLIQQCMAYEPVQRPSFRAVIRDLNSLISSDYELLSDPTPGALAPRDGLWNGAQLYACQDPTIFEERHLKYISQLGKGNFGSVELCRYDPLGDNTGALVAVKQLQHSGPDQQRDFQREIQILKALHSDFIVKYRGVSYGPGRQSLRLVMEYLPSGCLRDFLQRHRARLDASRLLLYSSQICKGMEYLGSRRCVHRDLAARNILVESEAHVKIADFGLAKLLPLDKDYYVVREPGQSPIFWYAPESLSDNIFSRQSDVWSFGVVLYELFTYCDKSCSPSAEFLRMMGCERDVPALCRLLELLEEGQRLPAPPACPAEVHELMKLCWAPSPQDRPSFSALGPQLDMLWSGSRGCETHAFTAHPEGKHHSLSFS

[5] = Cmax in rat at 3 mg/kg, po or 1 mg/kg, iv by MS/MS analysis; type: ADME, organism-based; conditions: in vivo
Summary of the method: (§1)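 Conscious, fed, permanently cannulated female rats, n=4; 1 mg/kg iv via femoral vein in 30% NMP/PEG200, and 3 mg/kg po by gavage in 50% aqueous PEG200, crossover with 48 h washout. Arterial blood was sampled for 48 h (iv) or 24 h (po), precipitated with CH3CN, and measured by C18 HPLC-MS/MS.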

[6] = Aqueous solubility at pH 6.8; type: physicochemical
[7] = Clearance in rat at 1 mg/kg, iv after 48 hrs by MS/MS analysis; conditions: in vivo
[8] = Oral bioavailability in rat at 3 mg/kg after 24 hrs by MS/MS analysis; type: ADME, organism-based; conditions: in vivo
Summary of the method: as §1

[9] = Tmax in rat at 3 mg/kg, po or 1 mg/kg, iv by MS/MS analysis; type: ADME, organism-based; conditions: in vivo
Summary of the method: as §1

[10] = Growth inhibition of human SET2 cells expressing JAK2V617F mutant after 72 hrs by colorimetric WST1 assay; type: functional; conditions: SET-2, 72 h
Summary of the method: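 Megakaryoblastic SET-2 cells were grown in RPMI with 10% FCS, 2 mM L-glutamine and 1% penicillin/streptomycin. Cells were exposed to an 8-point compound concentration range for 72 h. Proliferation was read by WST-1 colorimetric viability, relative to DMSO vehicle controls.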

[11] = Dissociation constant, pKa of the compound; type: physicochemical
[12] = Partition coefficient, log P of the compound; type: physicochemical; conditions: octanol/water
[13] = Volume of distribution at steady state in rat at 1 mg/kg, iv or 3 mg/kg, po by MS/MS analysis; type: ADME, organism-based; conditions: in vivo, read-out: Vdss
Summary of the method: as §1

[14] = AUC in rat at 1 mg/kg, iv after 48 hrs by MS/MS analysis; type: ADME, organism-based; parameters: time < 48 hr, dose 1 mg/kg, route intravenous; conditions: plasma
Summary of the method: as §1

[15] = Half life in rat at 1 mg/kg, iv after 48 hrs by MS/MS analysis; conditions: in vivo
[16] = target: Tyrosine-protein kinase ABL1 (Homo sapiens, UniProt P00519)
[17] = Volume of distribution in iv dosed rat; type: ADME, organism-based; conditions: in vivo
Summary of the method: (§2)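 Conscious rats given an iv bolus, then oral dosing at 3 mg/kg as a suspension in 0.5% carboxymethyl cellulose in bidistilled water. Clearance, volume of distribution, terminal half-life, oral AUC and bioavailability were derived.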

Rattus norvegicus [18] = assay: Oral bioavailability in rat at 3 mg/kg; type: ADME, organism-based; conditions: in vivo
Summary of the method: as §2

Rattus norvegicus [19] = assay: AUC in rat at 3 mg/kg, po; type: ADME, organism-based, Plasma; parameters: dose 3 mg/kg, route oral; conditions: in vivo
Summary of the method: as §2

[20] = Terminal half life in iv dosed rat; type: ADME, organism-based; conditions: in vivo, read-out: beta t1/2 (converted)
Summary of the method: as §2

Tyrosine-protein kinase JAK1, sequence (P23458 whole entry): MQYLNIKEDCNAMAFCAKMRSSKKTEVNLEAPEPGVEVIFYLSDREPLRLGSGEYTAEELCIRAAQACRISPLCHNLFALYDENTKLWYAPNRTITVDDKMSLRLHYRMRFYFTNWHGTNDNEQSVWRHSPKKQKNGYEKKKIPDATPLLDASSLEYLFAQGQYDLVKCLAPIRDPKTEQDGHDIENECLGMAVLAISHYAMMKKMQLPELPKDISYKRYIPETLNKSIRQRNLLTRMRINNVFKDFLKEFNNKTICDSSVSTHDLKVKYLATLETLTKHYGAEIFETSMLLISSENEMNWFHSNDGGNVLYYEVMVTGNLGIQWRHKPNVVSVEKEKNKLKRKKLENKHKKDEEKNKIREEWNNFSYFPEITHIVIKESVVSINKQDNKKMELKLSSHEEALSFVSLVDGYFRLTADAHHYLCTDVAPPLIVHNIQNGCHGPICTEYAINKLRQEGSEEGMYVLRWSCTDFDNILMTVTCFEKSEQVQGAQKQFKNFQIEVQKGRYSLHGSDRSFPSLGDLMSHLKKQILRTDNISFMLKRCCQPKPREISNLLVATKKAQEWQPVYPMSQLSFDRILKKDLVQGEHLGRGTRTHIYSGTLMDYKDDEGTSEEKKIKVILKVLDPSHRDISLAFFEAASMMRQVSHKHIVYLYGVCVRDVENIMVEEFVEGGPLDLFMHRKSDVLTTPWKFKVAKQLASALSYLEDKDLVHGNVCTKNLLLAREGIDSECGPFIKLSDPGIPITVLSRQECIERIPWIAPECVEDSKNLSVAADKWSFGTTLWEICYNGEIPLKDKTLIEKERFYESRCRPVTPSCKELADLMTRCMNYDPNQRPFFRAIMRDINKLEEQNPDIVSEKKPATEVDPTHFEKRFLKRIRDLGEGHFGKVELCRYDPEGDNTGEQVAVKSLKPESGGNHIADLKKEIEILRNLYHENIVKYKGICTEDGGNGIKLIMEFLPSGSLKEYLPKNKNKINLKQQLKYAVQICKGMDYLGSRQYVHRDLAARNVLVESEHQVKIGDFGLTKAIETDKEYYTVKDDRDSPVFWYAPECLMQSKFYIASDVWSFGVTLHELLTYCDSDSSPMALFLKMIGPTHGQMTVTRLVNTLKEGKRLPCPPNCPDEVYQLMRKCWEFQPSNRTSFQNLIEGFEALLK
Non-receptor tyrosine-protein kinase TYK2, sequence (P29597 whole entry): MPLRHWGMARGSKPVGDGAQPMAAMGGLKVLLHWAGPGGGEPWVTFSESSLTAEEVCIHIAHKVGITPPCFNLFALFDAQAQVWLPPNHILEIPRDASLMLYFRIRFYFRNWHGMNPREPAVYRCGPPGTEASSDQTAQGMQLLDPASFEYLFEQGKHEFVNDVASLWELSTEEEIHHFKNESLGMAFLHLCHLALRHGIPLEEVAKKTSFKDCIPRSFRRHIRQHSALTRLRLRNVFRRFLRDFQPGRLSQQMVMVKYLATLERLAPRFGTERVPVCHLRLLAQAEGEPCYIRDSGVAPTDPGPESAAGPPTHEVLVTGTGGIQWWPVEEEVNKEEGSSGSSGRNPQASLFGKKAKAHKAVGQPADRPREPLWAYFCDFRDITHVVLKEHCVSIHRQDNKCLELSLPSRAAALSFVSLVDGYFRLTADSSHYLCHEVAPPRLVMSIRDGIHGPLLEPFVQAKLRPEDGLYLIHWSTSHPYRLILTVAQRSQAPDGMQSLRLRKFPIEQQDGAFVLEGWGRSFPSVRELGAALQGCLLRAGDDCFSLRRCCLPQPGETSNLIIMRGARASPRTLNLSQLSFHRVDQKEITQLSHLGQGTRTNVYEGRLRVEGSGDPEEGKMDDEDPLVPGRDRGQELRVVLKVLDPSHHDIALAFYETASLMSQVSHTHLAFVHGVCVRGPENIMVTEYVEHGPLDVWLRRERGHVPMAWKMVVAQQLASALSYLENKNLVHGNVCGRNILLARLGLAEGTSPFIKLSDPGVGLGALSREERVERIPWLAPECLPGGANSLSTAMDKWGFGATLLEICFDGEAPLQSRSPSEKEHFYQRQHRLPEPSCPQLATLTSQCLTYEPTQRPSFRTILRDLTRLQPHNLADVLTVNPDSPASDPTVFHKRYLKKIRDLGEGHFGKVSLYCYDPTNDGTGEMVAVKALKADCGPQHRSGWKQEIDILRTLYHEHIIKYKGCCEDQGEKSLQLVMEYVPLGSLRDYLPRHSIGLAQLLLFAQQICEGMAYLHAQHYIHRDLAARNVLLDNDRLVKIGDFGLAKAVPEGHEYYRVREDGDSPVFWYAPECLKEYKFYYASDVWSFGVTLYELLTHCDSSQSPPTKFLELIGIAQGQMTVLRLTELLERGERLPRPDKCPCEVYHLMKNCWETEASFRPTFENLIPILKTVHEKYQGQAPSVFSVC
Tyrosine-protein kinase JAK2, sequence (O60674 whole entry): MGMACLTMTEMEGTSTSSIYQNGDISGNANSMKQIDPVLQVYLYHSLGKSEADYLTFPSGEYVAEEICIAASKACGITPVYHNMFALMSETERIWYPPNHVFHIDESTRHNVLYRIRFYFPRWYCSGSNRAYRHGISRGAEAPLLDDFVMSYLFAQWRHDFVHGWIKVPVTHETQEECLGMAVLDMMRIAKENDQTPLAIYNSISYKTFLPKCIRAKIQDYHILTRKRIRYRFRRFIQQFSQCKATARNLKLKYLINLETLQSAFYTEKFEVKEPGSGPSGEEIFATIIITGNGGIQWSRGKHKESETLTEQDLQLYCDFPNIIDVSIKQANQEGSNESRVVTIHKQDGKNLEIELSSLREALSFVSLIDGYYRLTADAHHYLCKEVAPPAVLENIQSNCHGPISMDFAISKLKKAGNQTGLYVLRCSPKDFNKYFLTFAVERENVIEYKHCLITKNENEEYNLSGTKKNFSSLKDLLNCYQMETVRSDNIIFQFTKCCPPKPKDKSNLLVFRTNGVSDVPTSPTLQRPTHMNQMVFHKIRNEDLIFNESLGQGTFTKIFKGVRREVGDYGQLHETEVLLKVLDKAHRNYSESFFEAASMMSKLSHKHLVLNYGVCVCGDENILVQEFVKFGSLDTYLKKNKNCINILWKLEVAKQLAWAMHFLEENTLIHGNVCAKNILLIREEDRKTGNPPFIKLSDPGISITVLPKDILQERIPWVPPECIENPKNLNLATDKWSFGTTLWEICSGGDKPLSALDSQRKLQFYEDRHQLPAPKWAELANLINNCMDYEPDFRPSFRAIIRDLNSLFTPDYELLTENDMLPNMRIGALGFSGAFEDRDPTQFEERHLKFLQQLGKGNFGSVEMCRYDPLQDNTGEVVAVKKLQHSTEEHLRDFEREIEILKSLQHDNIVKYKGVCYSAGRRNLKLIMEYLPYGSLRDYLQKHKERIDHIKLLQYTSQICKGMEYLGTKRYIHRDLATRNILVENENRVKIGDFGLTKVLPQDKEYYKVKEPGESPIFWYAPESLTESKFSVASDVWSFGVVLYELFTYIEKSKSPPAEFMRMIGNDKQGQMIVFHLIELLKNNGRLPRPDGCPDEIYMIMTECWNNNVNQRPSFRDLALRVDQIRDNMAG
Tyrosine-protein kinase ABL1, sequence (P00519 whole entry): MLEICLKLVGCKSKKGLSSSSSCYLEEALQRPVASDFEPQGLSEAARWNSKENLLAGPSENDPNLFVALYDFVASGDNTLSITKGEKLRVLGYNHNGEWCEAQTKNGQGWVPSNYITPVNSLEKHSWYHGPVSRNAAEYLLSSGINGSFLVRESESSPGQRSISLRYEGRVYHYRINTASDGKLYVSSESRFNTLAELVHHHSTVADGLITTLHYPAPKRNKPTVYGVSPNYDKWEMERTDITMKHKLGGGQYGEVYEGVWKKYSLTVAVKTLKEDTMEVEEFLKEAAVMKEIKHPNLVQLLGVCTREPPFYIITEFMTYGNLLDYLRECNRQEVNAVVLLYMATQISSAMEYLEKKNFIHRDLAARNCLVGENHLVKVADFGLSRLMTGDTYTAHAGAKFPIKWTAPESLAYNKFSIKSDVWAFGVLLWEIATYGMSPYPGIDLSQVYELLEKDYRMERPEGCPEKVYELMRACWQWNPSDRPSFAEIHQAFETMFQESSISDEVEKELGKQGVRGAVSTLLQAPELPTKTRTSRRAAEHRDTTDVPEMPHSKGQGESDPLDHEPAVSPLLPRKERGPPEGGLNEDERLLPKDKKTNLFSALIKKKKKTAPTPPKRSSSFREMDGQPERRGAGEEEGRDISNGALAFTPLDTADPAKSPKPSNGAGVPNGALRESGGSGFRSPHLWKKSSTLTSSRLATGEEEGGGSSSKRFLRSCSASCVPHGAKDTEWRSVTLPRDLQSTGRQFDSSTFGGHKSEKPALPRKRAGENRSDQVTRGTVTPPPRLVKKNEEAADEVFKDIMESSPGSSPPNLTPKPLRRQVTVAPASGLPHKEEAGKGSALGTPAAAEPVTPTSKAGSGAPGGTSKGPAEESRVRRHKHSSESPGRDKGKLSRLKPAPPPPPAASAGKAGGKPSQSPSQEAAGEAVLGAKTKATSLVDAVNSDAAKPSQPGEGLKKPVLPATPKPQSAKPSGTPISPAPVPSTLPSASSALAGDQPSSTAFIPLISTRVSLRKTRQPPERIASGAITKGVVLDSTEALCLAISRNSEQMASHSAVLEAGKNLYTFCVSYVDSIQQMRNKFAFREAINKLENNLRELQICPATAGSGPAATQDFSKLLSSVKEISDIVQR

COc1cc(-c2cnc3cccc(-c4ccc(C(=O)N5CCOCC5)c(C)c4)c3n2)cc(OC)c1OC
IC50 [1]: 20 nM
IC50 [2]: 460 nM
IC50 [3]: 1400 nM

COc1cc(-c2cnc3cccc(-c4ccc(CN5CCOCC5)c(F)c4)c3n2)cc(OC)c1OC
IC50 [1]: 20 nM
IC50 [2]: 250 nM
IC50 [3]: 2200 nM

CN1CCN(c2ccc(-c3cnc4cccc(-c5cc(F)c(CN6CCOCC6)c(F)c5)c4n3)cc2)CC1
IC50 [4]: 166 nM
Cmax [5]: 74 nM
solubility [6]: 4 µg/mL (≈ 7.76 µM)
clearance at 48 h [7]: 19 mL/min/kg
bioavailability [8]: 100%
Tmax [9]: 5.8 h
GI50 [10]: 152 nM
pKa [11]: 4.5
IC50 [1]: 4.3 nM
logP [12]: 4
IC50 [2]: 28 nM
IC50 [3]: 94 nM
Vd [13]: 18.9 L/kg
AUC at 48 h [14]: 1.65 µM·h
half-life at 48 h [15]: 13.4 h

COc1cc(-c2cnc3cccc(-c4ccc(CN5CCOCC5)cc4C)c3n2)cc(OC)c1OC
IC50 [4]: 2700 nM
IC50 [1]: 685 nM
IC50 [2]: 1200 nM
IC50 [3]: 4200 nM

COc1cc(-c2cnc3cccc(-c4ccc(CN5CCOCC5)cc4F)c3n2)cc(OC)c1OC
IC50 [4]: 9900 nM
IC50 [2]: 4700 nM
IC50 [3]: 9300 nM

Cc1cc(-c2cccc3ncc(-c4ccc(C(=O)N5CCOCC5)c(C)c4)nc23)ccc1CN1CCOCC1
IC50 [4]: 408 nM
IC50 [2]: 362 nM
IC50 [3]: 439 nM

COc1cc(-c2cnc3cccc(-c4ccc(CN5CCS(=O)(=O)CC5)cc4)c3n2)cc(OC)c1OC
IC50 [2]: 98 nM
IC50 [3]: 520 nM

COc1cc(-c2cnc3cc(C)cc(-c4ccc(CC(=O)N5CCS(=O)(=O)CC5)cc4)c3n2)cc(OC)c1OC
IC50 [4]: > 10000 nM
IC50 [1]: 4200 nM
IC50 [2]: > 10000 nM
IC50 [3]: > 10000 nM

COc1cc(-c2cnc3cc(F)cc(-c4ccc(CC(=O)N5CCOCC5)cc4)c3n2)cc(OC)c1OC
IC50 [4]: > 10000 nM
IC50 [1]: 101 nM
IC50 [2]: 940 nM
IC50 [3]: > 10000 nM

COc1cc(-c2cnc3cccc(-c4ccc(C(=O)N5CCOCC5)cc4)c3n2)cc(OC)c1OC
IC50 [2]: 390 nM
IC50 [3]: 2900 nM

Cc1cc(-c2cnc3cccc(-c4ccc(CN5CCS(=O)(=O)CC5)cc4)c3n2)ccc1C(=O)N1CCN(C)CC1
IC50 [4]: 232 nM
GI50 [10]: 96 nM
pKa [11]: 3.9
IC50 [1]: 7.1 nM
logP [12]: 2.8
IC50 [2]: 89 nM

COc1cc(-c2cnc3cccc(-c4ccc(CN5CCOCC5)cc4)c3n2)cc(OC)c1OC
IC50 [4]: > 10000 nM
IC50 [2]: 1500 nM
IC50 [3]: > 10000 nM

Cc1cc(-c2cnc3cccc(-c4ccc(CN5CCOCC5)c(F)c4)c3n2)ccc1C(=O)N1CCOCC1
IC50 [4]: 630 nM
GI50 [10]: 226 nM
IC50 [1]: 12.5 nM
IC50 [2]: 190 nM
IC50 [3]: 520 nM

CN1CCN(c2ccc(-c3cnc4cccc(-c5cc(F)c(CN6CCS(=O)(=O)CC6)c(F)c5)c4n3)cn2)CC1
IC50 [4]: 230 nM
Cmax [5]: 47 nM
solubility [6]: 4 µg/mL (≈ 7.08 µM)
clearance at 48 h [7]: 39 mL/min/kg
bioavailability [8]: 100%
Tmax [9]: 8 h
GI50 [10]: 98 nM
pKa [11]: 3.6
IC50 [1]: 6.8 nM
logP [12]: 3.8
IC50 [2]: 82 nM
IC50 [3]: 86 nM
Vd [13]: 13.2 L/kg
AUC at 48 h [14]: 0.76 µM·h
half-life at 48 h [15]: 4.8 h

Fc1cc(-c2cccc3ncc(-c4cnn(C5CCNCC5)c4)nc23)cc(F)c1CN1CCOCC1
Cmax [5]: 16 nM
solubility [6]: > 1500 µg/mL
bioavailability [8]: 31%
Tmax [9]: 7 h
GI50 [10]: 88 nM
pKa [11]: 5.5
IC50 [16]: 80 nM
Vd [13]: 33 L/kg
AUC at 48 h [14]: 1.47 µM·h

Cc1cc(-c2cnc3cccc(-c4cc(F)c(CN5CCOCC5)c(F)c4)c3n2)ccc1C(=O)N1CCOCC1
IC50 [4]: 130 nM
GI50 [10]: 135 nM
IC50 [1]: 3.1 nM
IC50 [2]: 60 nM
IC50 [3]: 120 nM

COc1cc(-c2cnc3cccc(-c4ccc(CC(=O)N5CCOCC5)cc4)c3n2)cc(OC)c1OC
GI50 [10]: 228 nM
IC50 [1]: 13 nM
IC50 [2]: 91 nM

COc1cc(-c2cnc3cccc(-c4ccc(CN5CCOCC5)c(C)c4)c3n2)cc(OC)c1OC
IC50 [2]: 1850 nM
IC50 [3]: 7130 nM

COc1cc(-c2cnc3cccc(-c4ccc(CC(=O)N5CCS(=O)(=O)CC5)cc4)c3n2)cc(OC)c1OC
GI50 [10]: 119 nM
IC50 [2]: 35 nM
IC50 [3]: 340 nM

CNS(=O)(=O)c1ccc(-c2cccc3ncc(-c4cc(OC)c(OC)c(OC)c4)nc23)cc1
Vd [17]: 6.75 L/kg
IC50 [4]: 1300 nM
F (Rattus norvegicus [18]): 34%
IC50 [2]: 130 nM
IC50 [3]: 640 nM
AUC (Rattus norvegicus [19]): 4 µg·min/mL
half-life [20]: 1.69 h

— ChEMBL document CHEMBL1156975, “Discovery and SAR of potent, orally available 2,8-diaryl-quinoxalines as a new class of JAK2 inhibitors” (Bioorg Med Chem Lett, 2010)
